≈ marks a conversion by molar mass, not a printed value.

What all share (format): functional, cell-based
One assay has as its system THP-1. The experiment in a line: Cytotoxicity against human THP1 cells after 24 hrs by MTT assay. The note with it: THP-1, 24 h. Put shortly: (§1)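 Cells kept in RPMI-1640 with 10% heat-inactivated FBS, 1 mM NaHCO3, 2 mM L-glutamine and 100 units/ml antibiotic. Seeded at 2 × 10^4 per well in 0.1 ml, left overnight, then given graded compound from DMSO stocks for 24 h. MTT added for a further 3 h at 37 °C, formazan dissolved in DMSO and read at 570 nm. Percent viability inhibition taken against untreated control; IC50 from linear regression.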

The subject of another assay is U-937. The experiment in a line: Cytotoxicity against human U937 cells after 24 hrs by MTT assay. As to conditions: U-937, 24 h. Put shortly:
as §1

The test system of a further assay is COLO 205. Briefly: Cytotoxicity against human COLO205 cells after 24 hrs by MTT assay. The note with it: COLO 205, 24 h. In a few lines:
as §1

As to `O=c1c2c(C(F)(F)F)cc(-c3ccccc3)nc2ncn1Cc1cn(CCC(F)(F)C(F)(F)C(F)(F)C(F)(F)C(F)(F)C(F)(F)C(F)(F)C(F)(F)F)nn1`, the values for the 50% inhibitory concentration (IC50) in the assay with THP-1, in the assay with U-937 and in the assay with COLO 205 were 79.1 µg/mL (≈ 96.7 µM), > 200 µg/mL and 163 µg/mL (≈ 199 µM), respectively.

`CCCCCCCCCCn1cc(Cn2cnc3nc(-c4ccccc4)cc(C(F)(F)F)c3c2=O)nn1`: the half-inhibitory concentration (IC50) with THP-1 is 16.9 µg/mL (≈ 33 µM); in the assay on U-937, 8.16 µg/mL (≈ 15.9 µM); in the assay on COLO 205 it was 19.2 µg/mL (≈ 37.6 µM).

As to `Cc1nc2nc(-c3ccccc3)cc(C(F)(F)F)c2c(=O)n1Cc1cn(CCC(F)(F)C(F)(F)C(F)(F)C(F)(F)C(F)(F)C(F)(F)F)nn1`, the IC50 in the assay with THP-1, with U-937 and in the assay with COLO 205 was > 200 µg/mL in each case.

As to `Cc1nc2nc(-c3ccccc3)cc(C(F)(F)F)c2c(=O)n1Cc1cn(CCC(F)(F)C(F)(F)C(F)(F)C(F)(F)C(F)(F)C(F)(F)C(F)(F)C(F)(F)F)nn1`, the results for the concentration for half-maximal inhibition (IC50) with THP-1, in the assay on U-937 and in the assay on COLO 205 were > 200 µg/mL, 124 µg/mL (≈ 149 µM) and > 200 µg/mL, respectively.

In the case of `CCCCCCCCCCn1cc(Cn2c(C)nc3nc(-c4ccccc4)cc(C(F)(F)F)c3c2=O)nn1`, the values for the IC50 with THP-1, in the assay on U-937 and in the assay with COLO 205 were 11.3 µg/mL (≈ 21.4 µM), 6.2 µg/mL (≈ 11.8 µM) and 15 µg/mL (≈ 28.5 µM), respectively.

`Cc1nc2nc(-c3ccccc3)cc(C(F)(F)F)c2c(=O)n1Cc1cn(-c2ccccc2)nn1`: the IC50 in the assay with THP-1, in the assay on U-937 and in the assay with COLO 205 was > 200 µg/mL in each case.

Consider `CCc1nc2nc(-c3ccccc3)cc(C(F)(F)F)c2c(=O)n1Cc1cn(CCC(F)(F)C(F)(F)C(F)(F)C(F)(F)C(F)(F)C(F)(F)F)nn1`, for which the IC50 in the assay on THP-1, with U-937 and in the assay with COLO 205 was > 200 µg/mL each time.

Regarding `CCc1nc2nc(-c3ccccc3)cc(C(F)(F)F)c2c(=O)n1Cc1cn(CCC(F)(F)C(F)(F)C(F)(F)C(F)(F)C(F)(F)C(F)(F)C(F)(F)C(F)(F)F)nn1`, the IC50 in the assay on THP-1, in the assay with U-937 and with COLO 205 was > 200 µg/mL each time.

On to `CCCCCCCCCCn1cc(Cn2c(CC)nc3nc(-c4ccccc4)cc(C(F)(F)F)c3c2=O)nn1`, for which the half-maximal inhibitory concentration (IC50) is 82.6 µg/mL (≈ 153 µM) with THP-1, 17.8 µg/mL (≈ 33 µM) in the assay with U-937 and > 200 µg/mL in the assay with COLO 205.

`CC(C)c1nc2nc(-c3ccccc3)cc(C(F)(F)F)c2c(=O)n1Cc1cn(CCC(F)(F)C(F)(F)C(F)(F)C(F)(F)C(F)(F)C(F)(F)C(F)(F)C(F)(F)F)nn1`: the IC50 was 142 µg/mL (≈ 165 µM) in the assay on THP-1, 8.35 µg/mL (≈ 9.7 µM) in the assay with U-937 and > 200 µg/mL in the assay on COLO 205.

On to `CCCCCCc1nc2nc(-c3ccccc3)cc(C(F)(F)F)c2c(=O)n1Cc1cn(CCC(F)(F)C(F)(F)C(F)(F)C(F)(F)C(F)(F)C(F)(F)F)nn1`, for which the IC50 is > 200 µg/mL in the assay on THP-1, 7.56 µg/mL (≈ 9.42 µM) in the assay on U-937 and 132 µg/mL (≈ 165 µM) with COLO 205.

Consider `CCCCCCc1nc2nc(-c3ccccc3)cc(C(F)(F)F)c2c(=O)n1Cc1cn(CCC(F)(F)C(F)(F)C(F)(F)C(F)(F)C(F)(F)C(F)(F)C(F)(F)C(F)(F)F)nn1`, for which the IC50 in the assay with THP-1, with U-937 and in the assay on COLO 205 was > 200 µg/mL each time.

For the molecule `Cc1nc(OCc2cn(CCC(F)(F)C(F)(F)C(F)(F)C(F)(F)C(F)(F)C(F)(F)C(F)(F)C(F)(F)F)nn2)c2c(C(F)(F)F)cc(-c3ccccc3)nc2n1`, the IC50 is 107 µg/mL (≈ 129 µM) in the assay on THP-1, 22.4 µg/mL (≈ 26.9 µM) in the assay on U-937 and > 200 µg/mL with COLO 205.

Consider `CCc1nc(OCc2cn(CCC(F)(F)C(F)(F)C(F)(F)C(F)(F)C(F)(F)C(F)(F)F)nn2)c2c(C(F)(F)F)cc(-c3ccccc3)nc2n1`, for which the half-maximal inhibitory concentration (IC50) in the assay with THP-1 is > 200 µg/mL; in the assay with U-937 it was 9.22 µg/mL (≈ 12.4 µM); in the assay with COLO 205 it was > 200 µg/mL.

Regarding `FC(F)(F)c1cc(-c2ccccc2)nc2nc(-c3ccccc3)nc(OCc3cn(CCC(F)(F)C(F)(F)C(F)(F)C(F)(F)C(F)(F)C(F)(F)C(F)(F)C(F)(F)F)nn3)c12`, the values for the IC50 in the assay on THP-1, in the assay on U-937 and in the assay with COLO 205 were > 200 µg/mL, 44.4 µg/mL (≈ 49.6 µM) and > 200 µg/mL, respectively.

In the case of `COc1cc([C@@H]2c3cc4c(cc3[C@@H](O[C@@H]3O[C@@H]5CO[C@@H](C)O[C@H]5[C@H](O)[C@H]3O)[C@H]3COC(=O)[C@H]23)OCO4)cc(OC)c1O` [ETOPOSIDE], the IC50 with THP-1 is 2.16 µg/mL (≈ 3.67 µM); with U-937, 17.9 µg/mL (≈ 30.5 µM); in the assay on COLO 205, 7.24 µg/mL (≈ 12.3 µM).

Source of the values: ChEMBL document CHEMBL1806442, “Synthesis of novel alkyltriazole tagged pyrido[2,3-d]pyrimidine derivatives and their anticancer activity” (Eur J Med Chem, 2011).
